Assay results collected from several papers.
Lines come from different studies, so protocols differ.
Target: Bone morphogenetic protein receptor type-1B (BMPR1B, Homo sapiens, UniProt O00238)

For `CSc1cccnc1N1CCN(Cc2nc3ccccc3[nH]2)CC1`, the remaining binding was 80% (cell-free assay; competition with immobilised ligand; 1 µM).
`CCN1CCN(Cc2ccc(C(=O)Nc3ccc(C)c(Oc4ccc5c(c4)CC(=O)N5)c3)cc2C(F)(F)F)CC1` gave a remaining binding of 100% (binding; competition with immobilised ligand; 1 µM).
The remaining binding of `C[C@@H](c1ccc(-n2cnc3c(N)ncnc32)cc1)N1CCc2nn(C)c(Cc3ccccc3)c2C1=O` is reported as 84% (binding; competition with immobilised ligand; 0.1 µM).
`Cc1cc(C)c(-n2ccn3nc(-c4cccnc4)cc23)cc1NC(=O)c1cc(C#N)cc(S(F)(F)(F)(F)F)c1` gave a remaining binding of 72.3% (cell-free assay; competition with immobilised ligand; 0.1 µM).
The remaining binding of `Cc1cnc(Nc2ccc(C(=O)N3CCC(N4CCCC4)CC3)cc2)nc1-c1cc2ccccc2s1` is reported as 26% (binding; competition with immobilised ligand; 1 µM).
`N[C@H]1CCN(c2nccc(-c3cnn4ncccc34)n2)C1` has a remaining binding of 100% (binding; 1 µM).
The remaining binding of `CCCCN(CCCC)C(=O)CN1C[C@H](c2cc(OC)c3c(c2)OCO3)[C@@H](C(=O)O)[C@@H]1CC(C)(C)CCC` is reported as 59% (cell-free assay; competition with immobilised ligand; 1 µM).
For `O=C(NCCCN1CCOCC1)c1ccc(Nc2nccc(-c3cc4ccccc4s3)n2)cc1`, the remaining binding was 34% (binding; competition with immobilised ligand; 1 µM).
`C[C@H]1CCN(c2nccc(-c3cnn4ncccc34)n2)C1` has a remaining binding of 60% (binding; 1 µM).
`CNC(=O)Nc1ccc2c(c1)[C@@]1(CC2)OC(=O)N(CC(=O)N(Cc2ccc(F)cc2)[C@@H](C)C(F)(F)F)C1=O` gave a remaining binding of 100% (cell-free assay; competition with immobilised ligand; 1 µM).
`F[C@@H]1CCN(c2nccc(-c3cnn4ncccc34)n2)C1` gave a remaining binding of 72% (binding; 1 µM).
With `COc1cnc(Nc2cccc(S(N)(=O)=O)c2)nc1N1CCN(c2ccccc2)CC1` the remaining binding was 87% (binding; competition with immobilised ligand; 1 µM).
`O=C(NCC1CCOCC1)c1n[nH]cc1NC(=O)c1c(F)cccc1F` has a remaining binding of 90% (binding; competition with immobilised ligand; 1 µM).
The remaining binding of `Cc1cnn2ncc(-c3ccnc(N(C)C)n3)c2c1` is reported as 67% (binding; 1 µM).
`COCCOc1nc(-c2ccc(Cl)nc2)nc2c1CN(C(=O)c1ncn3ccccc13)CC2` has a remaining binding of 100% (cell-free assay; competition with immobilised ligand; 0.1 µM).
`CC1CCCN1c1nccc(-c2cnn3ncccc23)n1` (stereo not shown) has a remaining binding of 84% (binding; 1 µM).
The remaining binding of `c1cncc(-c2cccc(Nc3nccc(NC4CCCCC4)n3)c2)c1` is reported as 47% (binding; competition with immobilised ligand; 10 µM).
With `c1cnn2ncc(-c3ccnc(N4CCC45COC5)n3)c2c1` the remaining binding was 52% (binding; 1 µM).
The remaining binding of `CCOC(=O)c1cc2cc(-c3cc(C(=O)NCc4ccc(C(=O)O)cc4)nn3C)ccc2[nH]1` is reported as 96% (cell-free assay; competition with immobilised ligand; 0.1 µM).
The remaining binding of `O=C(NCCCN1CCOCC1)c1ccc(Nc2ncc(Cl)c(-c3ccc(Cl)s3)n2)cc1` is reported as 56% (binding; competition with immobilised ligand; 1 µM).
With `C[C@@H]1CN(c2cc(-c3nn(C)c4ccc(OC5(C)CC5)cc34)ncn2)C[C@H](C)O1` the remaining binding was 77% (cell-free assay; competition with immobilised ligand; 1 µM).
The remaining binding of `CN(C)c1nccc(-c2cnn3ncccc23)n1` is reported as 76% (binding; 1 µM).
